Experimental data as given in ChEMBL document CHEMBL1157930, “Design, synthesis, biological evaluation and computational investigation of novel inhibitors of dihydrofolate reductase of opportunistic pathogens” (Bioorg Med Chem, 2010).

Key:
[1] = target: T1, Bifunctional dihydrofolate reductase-thymidylate synthase (Toxoplasma gondii) (UniProt Q07422); assay: Inhibition of Toxoplasma gondii DHFR by continuous spectrophotometric assay
T1 sequence (whole entry): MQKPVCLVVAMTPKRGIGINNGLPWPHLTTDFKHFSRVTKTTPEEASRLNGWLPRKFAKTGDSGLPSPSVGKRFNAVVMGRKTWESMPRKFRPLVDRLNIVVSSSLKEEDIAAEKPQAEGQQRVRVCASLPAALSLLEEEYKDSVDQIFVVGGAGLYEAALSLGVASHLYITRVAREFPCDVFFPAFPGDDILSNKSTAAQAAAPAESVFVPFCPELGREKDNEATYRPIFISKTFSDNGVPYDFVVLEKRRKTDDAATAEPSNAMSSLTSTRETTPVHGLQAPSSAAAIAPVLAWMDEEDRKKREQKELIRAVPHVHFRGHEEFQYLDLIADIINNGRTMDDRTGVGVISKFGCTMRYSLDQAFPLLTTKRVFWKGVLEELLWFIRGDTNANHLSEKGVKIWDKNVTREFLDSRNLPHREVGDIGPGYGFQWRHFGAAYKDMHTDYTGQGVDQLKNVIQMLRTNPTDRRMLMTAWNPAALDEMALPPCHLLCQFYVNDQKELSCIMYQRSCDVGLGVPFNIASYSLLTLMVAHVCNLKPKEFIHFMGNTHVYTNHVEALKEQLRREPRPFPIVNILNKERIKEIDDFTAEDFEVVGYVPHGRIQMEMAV
Summary of the method: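 Toxoplasma gondii DHFR was assayed continuously by spectrophotometry, following NADPH oxidation at 340 at 37 °C with saturating substrate and cofactor, in triplicate. […]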

[2] = target: T2, Dihydrofolate reductase (Rattus norvegicus) (UniProt Q920D2); assay: Inhibition of rat liver DHFR at IC50 by continuous spectrophotometric assay
T2 sequence (whole entry): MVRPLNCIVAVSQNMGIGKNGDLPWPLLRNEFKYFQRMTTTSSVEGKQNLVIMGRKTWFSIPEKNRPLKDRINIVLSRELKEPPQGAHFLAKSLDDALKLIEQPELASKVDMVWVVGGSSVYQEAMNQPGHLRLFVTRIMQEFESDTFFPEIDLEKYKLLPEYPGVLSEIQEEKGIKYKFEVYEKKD
Summary of the method: (§1)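 Continuous spectrophotometric assay of pathogen (pc, tg, ma) or rat liver DHFR. NADPH oxidation was followed at 340, at 37 °C, with substrate and cofactor both saturating. […]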

[3] = Selectivity ratio of IC50 for rat liver DHFR to IC50 for Toxoplasma gondii DHFR
Summary of the method: (§2)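 The ratio is rat liver DHFR IC50 divided by pathogen DHFR IC50. Both IC50s come from triplicate continuous spectrophotometric assays following NADPH oxidation at 37 °C, with substrate and cofactor saturating.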

[4] = Selectivity ratio of IC50 for rat liver DHFR to IC50 for Mycobacterium avium DHFR; summary of the method: as §2
[5] = target: T1, Bifunctional dihydrofolate reductase-thymidylate synthase (Toxoplasma gondii); assay: Inhibition of Toxoplasma gondii DHFR at IC50 by continuous spectrophotometric assay; design: concentration or dose not given beside the values; summary of the method: as §1
[6] = target: T3, Dihydrofolate reductase (Mycobacterium avium) (UniProt O30463); assay: Inhibition of Mycobacterium avium DHFR at IC50 by continuous spectrophotometric assay; summary of the method: as §1
T3 sequence (whole entry): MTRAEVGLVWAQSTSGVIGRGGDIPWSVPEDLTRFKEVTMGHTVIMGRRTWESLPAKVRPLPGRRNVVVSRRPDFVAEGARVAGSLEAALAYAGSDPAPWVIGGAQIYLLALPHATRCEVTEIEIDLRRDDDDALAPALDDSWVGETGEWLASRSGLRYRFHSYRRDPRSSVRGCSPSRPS

[7] = Selectivity ratio of IC50 for rat liver DHFR to IC50 for Pneumocystis carinii DHFR; summary of the method: as §2
[8] = target: T4, Dihydrofolate reductase (Pneumocystis carinii) (UniProt P16184); assay: Inhibition of Pneumocystis carinii DHFR at IC50 by continuous spectrophotometric assay; summary of the method: as §1
T4 sequence (whole entry): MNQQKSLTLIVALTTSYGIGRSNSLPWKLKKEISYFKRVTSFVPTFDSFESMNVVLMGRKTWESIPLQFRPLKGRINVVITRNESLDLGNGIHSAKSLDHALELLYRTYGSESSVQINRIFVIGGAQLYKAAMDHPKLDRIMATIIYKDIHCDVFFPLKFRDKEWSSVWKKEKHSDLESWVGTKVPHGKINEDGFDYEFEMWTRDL

SMILES	Activity [1]	inhibition [2]	Ratio IC50 [3]	Ratio IC50 [4]	inhibition [5]	inhibition [6]	IC50 selectivity ratio (rat liver / P. carinii DHFR) [7]	inhibition [8]
Nc1cc(OCCN2c3ccccc3C=Cc3ccccc32)nc(N)n1	3.35 µM	39%	> 35.8	> 51.4				
Nc1ncc(COS(=O)(=O)c2ccc3ccccc3c2)c(N)n1	124 µM	0%			13%	15%	> 15.7	
Cc1ccc(COc2ccc(C(=O)/C=C/c3cnc(N)nc3N)cc2)cc1	117 µM	0%			10%	4%		2%
COc1ccc(C(=O)/C=C/c2cnc(N)nc2N)cc1	151 µM				15%	14%		4%
Nc1ncc(CN2c3ccccc3C=Cc3ccccc32)c(N)n1	8.07 µM	15%	> 16	> 20			> 5	
Nc1ncc(CN2c3ccccc3CCc3ccccc32)c(N)n1	0.14 µM		11.5	14.4			1.89	
Nc1ncc(CSc2nc3ccccc3o2)c(N)n1	160 µM		3.25	22.5			14.5	
CN(Cc1cnc(N)nc1N)c1cccc2ccccc12	3.49 µM		52.7	209			4.79	
Nc1nc(N)nc(CN2c3ccccc3Sc3ccccc32)n1	143 µM	16%			15%	4%		
COc1ccc(NCc2cnc(N)nc2N)cc1	44 µM	0%			7%	0%		
Nc1nc(N)c2nc(CN3c4ccccc4C=Cc4ccccc43)cnc2n1	0.043 µM		102	367				
Nc1nc(N)nc(CN2c3ccccc3CCc3ccccc32)n1	140 µM	0%			10%	9%		
Nc1ncc(CNc2cccc3ccccc23)c(N)n1	22.1 µM		5.78			9%	0.85	
Nc1nc(N)nc(CN2c3ccccc3Sc3ccc(Cl)cc32)n1	397 µM	8%				5%		
COc1cc(COc2cc(N)nc(N)n2)cc(OC)c1OC	145 µM	12%			10%	12%		0%
Nc1nc(N)c2cc(COC(=O)c3c4ccccc4cc4ccccc34)ccc2n1	0.67 µM		0.31	0.21			0.43	
